According to ChEMBL document CHEMBL3044834, “Novel protoporphyrinogen oxidase inhibitors: 3H-pyrazolo[3,4-d][1,2,3]triazin-4-one derivatives” (J Agric Food Chem, 2008):

Key:
Type in all cases: functional
[1] = test system: Brassica rapa subsp. oleifera; assay: Herbicidal activity against Brassica rapa subsp. oleifera assessed as inhibition of fresh weed plant weight at 93.75 g/ha using post-emergence treatment protocol
Summary of the method: (§1)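 Test compounds made up as emulsions by dissolving in 100 µL N,N-dimethylformamide, then adding a little Tween 20 and water. For post-emergence, weed seedlings at one leaf and one stem were sprayed at the same rates as the pre-emergence test. Fresh weight was recorded 15 days after treatment and expressed as percent inhibition versus controls. All treatments were run in triplicate.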

Amaranthus retroflexus [2] = assay: Herbicidal activity against Amaranthus retroflexus assessed as inhibition of fresh weed plant weight at 750 g/ha using pre-emergence treatment protocol; summary of the method: as §1
[3] = test system: Brassica rapa subsp. oleifera; assay: Herbicidal activity against Brassica rapa subsp. oleifera assessed as inhibition of fresh weed plant weight at 375 g/ha using pre-emergence treatment protocol
Digitaria sanguinalis [4] = assay: Herbicidal activity against Digitaria sanguinalis (hairy crabgrass) assessed as inhibition of fresh weed plant weight at 375 g/ha using pre-emergence treatment protocol
Digitaria sanguinalis [5] = assay: Herbicidal activity against Digitaria sanguinalis (hairy crabgrass) assessed as inhibition of fresh weed plant weight at 187.5 g/ha using post-emergence treatment protocol; summary of the method: as §1
Echinochloa crus-galli [6] = assay: Herbicidal activity against Echinochloa crus-galli (barnyard grass) assessed as inhibition of fresh weed plant weight at 93.75 g/ha using post-emergence treatment protocol; summary of the method: as §1
Digitaria sanguinalis [7] = assay: Herbicidal activity against Digitaria sanguinalis (hairy crabgrass) assessed as inhibition of fresh weed plant weight at 45 g/ha using pre-emergence treatment protocol
Amaranthus retroflexus [8] = assay: Herbicidal activity against Amaranthus retroflexus assessed as inhibition of fresh weed plant weight at 1500 g/ha using pre-emergence treatment protocol
[9] = test system: Brassica rapa subsp. oleifera; assay: Herbicidal activity against Brassica rapa subsp. oleifera assessed as inhibition of fresh weed plant weight at 187.5 g/ha using pre-emergence treatment protocol
[10] = test system: Brassica rapa subsp. oleifera; assay: Herbicidal activity against Brassica rapa subsp. oleifera assessed as inhibition of fresh weed plant weight at 22.5 g/ha using pre-emergence treatment protocol
Digitaria sanguinalis [11] = assay: Herbicidal activity against Digitaria sanguinalis (hairy crabgrass) assessed as inhibition of fresh weed plant weight at 187.5 g/ha using pre-emergence treatment protocol
Digitaria sanguinalis [12] = assay: Herbicidal activity against Digitaria sanguinalis (hairy crabgrass) assessed as inhibition of fresh weed plant weight at 22.5 g/ha using pre-emergence treatment protocol
Digitaria sanguinalis [13] = assay: Herbicidal activity against Digitaria sanguinalis (hairy crabgrass) assessed as inhibition of fresh weed plant weight at 93.75 g/ha using pre-emergence treatment protocol
[14] = test system: Brassica rapa subsp. oleifera; assay: Herbicidal activity against Brassica rapa subsp. oleifera assessed as inhibition of fresh weed plant weight at 750 g/ha using post-emergence treatment protocol; summary of the method: as §1
Echinochloa crus-galli [15] = assay: Herbicidal activity against Echinochloa crus-galli (barnyard grass) assessed as inhibition of fresh weed plant weight at 1500 g/ha using post-emergence treatment protocol; summary of the method: as §1
Amaranthus retroflexus [16] = assay: Herbicidal activity against Amaranthus retroflexus assessed as inhibition of fresh weed plant weight at 45 g/ha using pre-emergence treatment protocol
Echinochloa crus-galli [17] = assay: Herbicidal activity against Echinochloa crus-galli (barnyard grass) assessed as inhibition of fresh weed plant weight at 187.5 g/ha using pre-emergence treatment protocol; summary of the method: as §1
Amaranthus retroflexus [18] = assay: Herbicidal activity against Amaranthus retroflexus assessed as inhibition of fresh weed plant weight at 750 g/ha using post-emergence treatment protocol; summary of the method: as §1
Amaranthus retroflexus [19] = assay: Herbicidal activity against Amaranthus retroflexus assessed as inhibition of fresh weed plant weight at 187.5 g/ha using pre-emergence treatment protocol
Echinochloa crus-galli [20] = assay: Herbicidal activity against Echinochloa crus-galli (barnyard grass) assessed as inhibition of fresh weed plant weight at 22.5 g/ha using pre-emergence treatment protocol; summary of the method: as §1
[21] = test system: Brassica rapa subsp. oleifera; assay: Herbicidal activity against Brassica rapa subsp. oleifera assessed as inhibition of fresh weed plant weight at 187.5 g/ha using post-emergence treatment protocol; summary of the method: as §1
Digitaria sanguinalis [22] = assay: Herbicidal activity against Digitaria sanguinalis (hairy crabgrass) assessed as inhibition of fresh weed plant weight at 1500 g/ha using post-emergence treatment protocol; summary of the method: as §1
Echinochloa crus-galli [23] = assay: Herbicidal activity against Echinochloa crus-galli (barnyard grass) assessed as inhibition of fresh weed plant weight at 45 g/ha using pre-emergence treatment protocol
[24] = test system: Brassica rapa subsp. oleifera; assay: Herbicidal activity against Brassica rapa subsp. oleifera assessed as inhibition of fresh weed plant weight at 45 g/ha using pre-emergence treatment protocol
Echinochloa crus-galli [25] = assay: Herbicidal activity against Echinochloa crus-galli (barnyard grass) assessed as inhibition of fresh weed plant weight at 187.5 g/ha using post-emergence treatment protocol; summary of the method: as §1
Amaranthus retroflexus [26] = assay: Herbicidal activity against Amaranthus retroflexus assessed as inhibition of fresh weed plant weight at 93.75 g/ha using post-emergence treatment protocol; summary of the method: as §1
Amaranthus retroflexus [27] = assay: Herbicidal activity against Amaranthus retroflexus assessed as inhibition of fresh weed plant weight at 375 g/ha using post-emergence treatment protocol; summary of the method: as §1
Echinochloa crus-galli [28] = assay: Herbicidal activity against Echinochloa crus-galli (barnyard grass) assessed as inhibition of fresh weed plant weight at 375 g/ha using pre-emergence treatment protocol; summary of the method: as §1
[29] = test system: Brassica rapa subsp. oleifera; assay: Herbicidal activity against Brassica rapa subsp. oleifera assessed as inhibition of fresh weed plant weight at 1500 g/ha using post-emergence treatment protocol; summary of the method: as §1
Amaranthus retroflexus [30] = assay: Herbicidal activity against Amaranthus retroflexus assessed as inhibition of fresh weed plant weight at 22.5 g/ha using pre-emergence treatment protocol
[31] = test system: Brassica rapa subsp. oleifera; assay: Herbicidal activity against Brassica rapa subsp. oleifera assessed as inhibition of fresh weed plant weight at 1500 g/ha using pre-emergence treatment protocol
Digitaria sanguinalis [32] = assay: Herbicidal activity against Digitaria sanguinalis (hairy crabgrass) assessed as inhibition of fresh weed plant weight at 1500 g/ha using pre-emergence treatment protocol
Digitaria sanguinalis [33] = assay: Herbicidal activity against Digitaria sanguinalis (hairy crabgrass) assessed as inhibition of fresh weed plant weight at 750 g/ha using post-emergence treatment protocol; summary of the method: as §1
Amaranthus retroflexus [34] = assay: Herbicidal activity against Amaranthus retroflexus assessed as inhibition of fresh weed plant weight at 93.75 g/ha using pre-emergence treatment protocol
Echinochloa crus-galli [35] = assay: Herbicidal activity against Echinochloa crus-galli (barnyard grass) assessed as inhibition of fresh weed plant weight at 1500 g/ha using pre-emergence treatment protocol
Digitaria sanguinalis [36] = assay: Herbicidal activity against Digitaria sanguinalis (hairy crabgrass) assessed as inhibition of fresh weed plant weight at 750 g/ha using pre-emergence treatment protocol
Echinochloa crus-galli [37] = assay: Herbicidal activity against Echinochloa crus-galli (barnyard grass) assessed as inhibition of fresh weed plant weight at 750 g/ha using pre-emergence treatment protocol
[38] = test system: Brassica rapa subsp. oleifera; assay: Herbicidal activity against Brassica rapa subsp. oleifera assessed as inhibition of fresh weed plant weight at 93.75 g/ha using pre-emergence treatment protocol
Amaranthus retroflexus [39] = assay: Herbicidal activity against Amaranthus retroflexus assessed as inhibition of fresh weed plant weight at 375 g/ha using pre-emergence treatment protocol
[40] = test system: Brassica rapa subsp. oleifera; assay: Herbicidal activity against Brassica rapa subsp. oleifera assessed as inhibition of fresh weed plant weight at 375 g/ha using post-emergence treatment protocol; summary of the method: as §1
Digitaria sanguinalis [41] = assay: Herbicidal activity against Digitaria sanguinalis (hairy crabgrass) assessed as inhibition of fresh weed plant weight at 93.75 g/ha using post-emergence treatment protocol; summary of the method: as §1
Digitaria sanguinalis [42] = assay: Herbicidal activity against Digitaria sanguinalis (hairy crabgrass) assessed as inhibition of fresh weed plant weight at 375 g/ha using post-emergence treatment protocol; summary of the method: as §1
[43] = test system: Brassica rapa subsp. oleifera; assay: Herbicidal activity against Brassica rapa subsp. oleifera assessed as inhibition of fresh weed plant weight at 750 g/ha using pre-emergence treatment protocol
Echinochloa crus-galli [44] = assay: Herbicidal activity against Echinochloa crus-galli (barnyard grass) assessed as inhibition of fresh weed plant weight at 750 g/ha using post-emergence treatment protocol; summary of the method: as §1
Echinochloa crus-galli [45] = assay: Herbicidal activity against Echinochloa crus-galli (barnyard grass) assessed as inhibition of fresh weed plant weight at 375 g/ha using post-emergence treatment protocol; summary of the method: as §1
Amaranthus retroflexus [46] = assay: Herbicidal activity against Amaranthus retroflexus assessed as inhibition of fresh weed plant weight at 187.5 g/ha using post-emergence treatment protocol; summary of the method: as §1
Echinochloa crus-galli [47] = assay: Herbicidal activity against Echinochloa crus-galli (barnyard grass) assessed as inhibition of fresh weed plant weight at 93.75 g/ha using pre-emergence treatment protocol
Amaranthus retroflexus [48] = assay: Herbicidal activity against Amaranthus retroflexus assessed as inhibition of fresh weed plant weight at 1500 g/ha using post-emergence treatment protocol; summary of the method: as §1

SMILES: C#CCN1C(=O)COc2cc(F)c(-n3nnc4c(cnn4CC=C)c3=O)cc21
- inhibition at 93.75 g/ha [1]: 18.5%
- inhibition at 750 g/ha (Amaranthus retroflexus [2]): 100%
- inhibition at 375 g/ha [3]: 100%
- inhibition at 375 g/ha (Digitaria sanguinalis [4]): 100%
- inhibition at 187.5 g/ha (Digitaria sanguinalis [5]): 0%
- inhibition at 93.75 g/ha (Echinochloa crus-galli [6]): 7%
- inhibition at 45 g/ha (Digitaria sanguinalis [7]): 2.4%
- inhibition at 1500 g/ha (Amaranthus retroflexus [8]): 100%
- inhibition at 187.5 g/ha [9]: 100%
- inhibition at 22.5 g/ha [10]: 22.3%
- inhibition at 187.5 g/ha (Digitaria sanguinalis [11]): 77.6%
- inhibition at 22.5 g/ha (Digitaria sanguinalis [12]): 0%
- inhibition at 93.75 g/ha (Digitaria sanguinalis [13]): 44.9%
- inhibition at 750 g/ha [14]: 100%
- inhibition at 1500 g/ha (Echinochloa crus-galli [15]): 85.2%
- inhibition at 45 g/ha (Amaranthus retroflexus [16]): 86.2%
- inhibition at 187.5 g/ha (Echinochloa crus-galli [17]): 63.7%
- inhibition at 750 g/ha (Amaranthus retroflexus [18]): 100%
- inhibition at 187.5 g/ha (Amaranthus retroflexus [19]): 100%
- inhibition at 22.5 g/ha (Echinochloa crus-galli [20]): 25.1%
- inhibition at 187.5 g/ha [21]: 72.9%
- inhibition at 1500 g/ha (Digitaria sanguinalis [22]): 32.1%
- inhibition at 45 g/ha (Echinochloa crus-galli [23]): 34%
- inhibition at 45 g/ha [24]: 66.7%
- inhibition at 187.5 g/ha (Echinochloa crus-galli [25]): 27.8%
- inhibition at 93.75 g/ha (Amaranthus retroflexus [26]): 0%
- inhibition at 375 g/ha (Amaranthus retroflexus [27]): 83.5%
- inhibition at 375 g/ha (Echinochloa crus-galli [28]): 97.3%
- inhibition at 1500 g/ha [29]: 100%
- inhibition at 22.5 g/ha (Amaranthus retroflexus [30]): 76.6%
- inhibition at 1500 g/ha [31]: 100%
- inhibition at 1500 g/ha (Digitaria sanguinalis [32]): 100%
- inhibition at 750 g/ha (Digitaria sanguinalis [33]): 16.7%
- inhibition at 93.75 g/ha (Amaranthus retroflexus [34]): 100%
- inhibition at 1500 g/ha (Echinochloa crus-galli [35]): 100%
- inhibition at 750 g/ha (Digitaria sanguinalis [36]): 100%
- inhibition at 750 g/ha (Echinochloa crus-galli [37]): 98.9%
- inhibition at 93.75 g/ha [38]: 100%
- inhibition at 375 g/ha (Amaranthus retroflexus [39]): 100%
- inhibition at 375 g/ha [40]: 100%
- inhibition at 93.75 g/ha (Digitaria sanguinalis [41]): 0%
- inhibition at 375 g/ha (Digitaria sanguinalis [42]): 4.2%
- inhibition at 750 g/ha [43]: 100%
- inhibition at 750 g/ha (Echinochloa crus-galli [44]): 51.6%
- inhibition at 375 g/ha (Echinochloa crus-galli [45]): 43.5%
- inhibition at 187.5 g/ha (Amaranthus retroflexus [46]): 5.8%
- inhibition at 93.75 g/ha (Echinochloa crus-galli [47]): 53.4%
- inhibition at 1500 g/ha (Amaranthus retroflexus [48]): 100%
